Bioassay records from PubChem.
MLLE-PAM2 inh – blocks PAM2 peptide binding to the PABP1 MLLE domain | GST-MLLE / FITC-PAM2 fluorescence polarization | inhibition, % at 20 µM | 360,000 compounds, 0.36% hits | AID 588489; in the data active means inhibition above about 35%, passing the limit was not always enough;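 further: plate controls were DMSO wells with GST-MLLE for no effect and wells lacking GST-MLLE protein for full effect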
RBBP9 inhibitor – inhibitors of human serine hydrolase RBBP9; O75884; recombinant RBBP9, FP-Rh probe fluorescence polarization; inhibition, % at 7.94 µM; 220,000 compounds, 0.2% hits;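 active means inhibition above the campaign mean of all tested compounds plus 3 SD, cut at about 14% in these data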;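 further: plate controls were DMSO wells with RBBP9 for no effect and wells lacking RBBP9 protein for full effect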
Target sequence (O75884 whole entry, looked up): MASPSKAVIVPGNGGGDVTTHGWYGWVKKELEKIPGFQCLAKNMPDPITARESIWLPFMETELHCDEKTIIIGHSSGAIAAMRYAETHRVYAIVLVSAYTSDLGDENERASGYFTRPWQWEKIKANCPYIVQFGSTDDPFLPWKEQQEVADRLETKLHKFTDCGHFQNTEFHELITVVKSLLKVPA
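Measured by – fluorescence polarization · Test system – RBBP9 protein · Input – 2.5 µM RBBP9 dispensing solution, before mixing · Measure – percent inhibition from mP, scaled between DMSO and no-protein wells · Benchmarks – DMSO-treated enzyme wells and wells lacking RBBP9 · Times – preincubation 30 min plus labeling 45 min at 25 °C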
eIF4H inh – inhibitors of RNA binding by human eIF4H; 290,000 compounds, 0.94% hits; AID 2012; eIF4H fluorescence polarization binding assay; inhibition, % at 35 µM; Q15056;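 further: calls also rest on retests at 20 µM and on dose response follow-up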
PABP polyA inh – blocks human PABP binding to poly(A) RNA; P11940; calls only at 35 µM; 290,000 compounds, 1% hits; fluorescence polarization;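 further: calls also rest on retests at 20 µM and on dose response follow-up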
TCR CD3 inh – blocks the human TCR-CD3 interaction; TAMRA-labeled TCR probe fluorescence, biochemical; inhibition, % at 9.4 µM; 360,000 compounds, 0.37% hits; in the data active means inhibition above about 19%;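 further: recombinant mutant TCR 2C K166C tagged with TAMRA read by polarization; 0% = receptor in buffer alone and 100% = receptor with positive control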
* marks the source's active call; other numbers are inactive results. Only some compounds are listed: those with a hit (about 1.6% of all), similar ones and a draw of the others. Unless noted, how the calls were made is not given here.

`C/C(CC(=O)Nc1cc(C)ccn1)=N\NC(=O)c1ccccc1C` gave MLLE-PAM2 inh -2, RBBP9 inhibitor -6, eIF4H inh 67, PABP polyA inh active and TCR CD3 inh -4.
For CC(=O)Nc1ccc(NC(=O)CC2Nc3cccc4cccc(c34)NC2=O)cc1 (stereo not given) the results were MLLE-PAM2 inh 25, RBBP9 inhibitor 3, eIF4H inh 106*, PABP polyA inh active and TCR CD3 inh 4.
`N#Cc1c(SCc2ccc(Cl)cc2)sc(C(=O)c2ccccc2)c1N` gave MLLE-PAM2 inh 10, RBBP9 inhibitor -4, eIF4H inh -16, PABP polyA inh inactive and TCR CD3 inh -6.
`CCOC(=O)Cc1cc(=O)n(-c2nc3ccccc3s2)[nH]1` gave MLLE-PAM2 inh -12, RBBP9 inhibitor -6, eIF4H inh 70*, PABP polyA inh active and TCR CD3 inh 16.
`Oc1ccc(C=Nc2ccc3ncccc3c2)c(O)c1` gave RBBP9 inhibitor -5, eIF4H inh 81* and PABP polyA inh active.
`Cc1ccc(NC(=O)COC(=O)c2cc(-c3cccs3)nn2-c2ccccc2)cc1[N+](=O)[O-]` gave MLLE-PAM2 inh 0, RBBP9 inhibitor 0, eIF4H inh -13, PABP polyA inh inactive and TCR CD3 inh -1.
`O=C(/C=C/c1ccco1)NC(=S)Nc1ccc(C(=O)O)cc1` gave MLLE-PAM2 inh 14, eIF4H inh 97*, PABP polyA inh active and TCR CD3 inh 11.
For CCOC(=O)CCS(=O)(=O)c1nc(-c2ccccc2)cc(C(F)(F)F)n1 the results were MLLE-PAM2 inh 22, RBBP9 inhibitor -12, eIF4H inh 0 and PABP polyA inh inactive.
`CCCCOCC1CN(CCCC)S(=O)(=O)c2c(cccc2N(C)S(=O)(=O)c2ccc(C)cc2)O1` (stereo not given) gave TCR CD3 inh 0.
`COc1ccc(CN2CC(=O)N3[C@H]4c5ccccc5OC[C@@H]4[C@H](c4ccccc4)[C@]3(C)C2=O)cc1` gave MLLE-PAM2 inh 43* and TCR CD3 inh 5.
For COc1ccc(NC(=S)N2CCN(C(=O)C3CCCO3)CC2)cc1 (stereo not given) the results were MLLE-PAM2 inh -15, eIF4H inh 11, PABP polyA inh inactive and TCR CD3 inh -2.
For O=C(N[C@H](C(=O)N1CCC[C@H]1C(=O)NCCc1ccccc1Cl)C1CCCCC1)c1cccs1 the results were TCR CD3 inh -1.
`Cc1[nH]nc2c1C(c1ccc(F)cc1)N(c1ccccc1)C2=O` (stereo not given) gave TCR CD3 inh 10.
`Cc1onc(-c2c(F)cccc2Cl)c1C(=O)NC(=S)NC1CCSC1=O` (stereo not given) gave MLLE-PAM2 inh 44*, RBBP9 inhibitor -8, eIF4H inh -1, PABP polyA inh inactive and TCR CD3 inh 1.
`CC(=O)Nc1ccc(C2=NNC(=NCC3CCCO3)SC2)cc1` (stereo not given) gave MLLE-PAM2 inh -22, RBBP9 inhibitor -2, eIF4H inh -4, PABP polyA inh inactive and TCR CD3 inh -4.
COc1cc2cc(CN(Cc3nnnn3Cc3ccccc3)CC3CCCO3)c(=O)[nH]c2cc1OC (stereo not given) was read as MLLE-PAM2 inh 17, RBBP9 inhibitor 3, eIF4H inh 54*, PABP polyA inh active and TCR CD3 inh 5.
`CC1CC(=O)c2c(cc3c(-c4c(O)cc(O)c5c(O)c6c(cc45)OC(C)CC6=O)c(O)cc(O)c3c2O)O1` (stereo not given) gave MLLE-PAM2 inh -9, RBBP9 inhibitor 26*, eIF4H inh 100* and PABP polyA inh active.
Screening CCOC(=O)c1cc(-c2ccc(OC)cc2)nc2c1c(C)nn2CCC(N)=S returned MLLE-PAM2 inh 35*, RBBP9 inhibitor -5, eIF4H inh -4, PABP polyA inh inactive and TCR CD3 inh 4.
O=C(CNCc1ccncc1)Nc1cc(S(=O)(=O)N2CCCCC2)ccc1Cl was read as MLLE-PAM2 inh -40, RBBP9 inhibitor -2, eIF4H inh 104*, PABP polyA inh inactive and TCR CD3 inh -3.
For CC(C)=CCN1C(=O)[C@]2(OCCC=C[C@H]2C)c2c(Br)cccc21 the results were TCR CD3 inh 7.
COc1cccc(CN(C)CC(=O)NC(=O)NCc2ccco2)c1 was read as MLLE-PAM2 inh 3, RBBP9 inhibitor 2, eIF4H inh 50*, PABP polyA inh active and TCR CD3 inh 2.
`COc1cccc(CN2CCNC(=O)C2CC(=O)NCc2cn3ccccc3n2)c1OC` (stereo not given) gave MLLE-PAM2 inh 15, RBBP9 inhibitor -1, eIF4H inh 86*, PABP polyA inh active and TCR CD3 inh 4.
For O=C(NC1CCCC1)C(c1ccccc1)n1c(-c2cccc3ccccc23)nc2ccccc21 (stereo not given) the results were TCR CD3 inh 0.
Screening O=C(/C=C/c1ccco1)NC(=S)Nc1ccc(N2CCCC2)cc1 returned MLLE-PAM2 inh 36*, RBBP9 inhibitor 3, eIF4H inh 93*, PABP polyA inh active and TCR CD3 inh 11.
Screening O=C(CN1C(=O)/C(=C/c2ccco2)SC1=S)Nc1ccc(C(=O)O)c(O)c1 returned MLLE-PAM2 inh -41, eIF4H inh 92*, PABP polyA inh active and TCR CD3 inh -2.
CCc1ccc(C2C(C#N)=C(N)C(C#N)(C#N)C3=CCC(C(C)(C)C)CC32)cc1 (stereo not given) was read as MLLE-PAM2 inh 48, RBBP9 inhibitor -3, eIF4H inh 84* and PABP polyA inh inactive.
`NC(=O)c1c(NC(=O)c2ccccc2F)sc2c1CCC2` gave MLLE-PAM2 inh 9.
Screening COC(=O)C1=C(O)/C(=C\c2ccc(O)c(OC)c2)N=C1C returned MLLE-PAM2 inh -35, RBBP9 inhibitor 6, eIF4H inh 56*, PABP polyA inh active and TCR CD3 inh -6.
Screening Nc1cc(Nc2ccc(Br)cc2)nc(N)n1 returned MLLE-PAM2 inh 43*, RBBP9 inhibitor 1, eIF4H inh 49, PABP polyA inh inactive and TCR CD3 inh -3.
`COc1ccccc1CCn1cnc(-c2ccccc2OC)c1CC(C)C` gave TCR CD3 inh -1.
For CC(Cc1ccccc1)NC(=O)CC(c1ccccc1)c1ccccc1O (stereo not given) the results were MLLE-PAM2 inh 0, eIF4H inh -4, PABP polyA inh inactive and TCR CD3 inh 4.
Screening CN(C)Cc1cc(C(C)(C)C)cc(C(C)(C)C)c1O returned MLLE-PAM2 inh -14, RBBP9 inhibitor -5, eIF4H inh -5, PABP polyA inh inactive and TCR CD3 inh 5.
For O=C(/C=C/c1ccc([N+](=O)[O-])cc1)c1ccco1 the results were MLLE-PAM2 inh -2, eIF4H inh -4, PABP polyA inh inactive and TCR CD3 inh 4.
Screening Cc1c(C=O)c2ccccn2c1C(=O)c1ccccc1Cl returned MLLE-PAM2 inh -3, eIF4H inh -9, PABP polyA inh inactive and TCR CD3 inh -2.
For C[C@@H]1CN([C@@H](C)CO)C(=O)c2cc(Br)cnc2O[C@@H]1CN(C)C(=O)c1ccc(F)cc1 the results were TCR CD3 inh 8.
Screening c1ccc(C2Nc3cccc4cccc(c34)N2)cc1 returned MLLE-PAM2 inh 13, eIF4H inh 86*, PABP polyA inh active and TCR CD3 inh -2.
